Activity calls are given as the source filed them. The rule behind the calls is not given here.
Tests used:
[1] = target: T1, UDP-N-acetylmuramoyl-tripeptide--D-alanyl-D-alanine ligase (Pseudomonas aeruginosa) (UniProt Q9EY48); assay: Inhibition of Pseudomonas aeruginosa MurF ATPase activity assessed as residual enzyme activity at 5 mM by spectrophotometric assay relative to control
T1 sequence (whole entry): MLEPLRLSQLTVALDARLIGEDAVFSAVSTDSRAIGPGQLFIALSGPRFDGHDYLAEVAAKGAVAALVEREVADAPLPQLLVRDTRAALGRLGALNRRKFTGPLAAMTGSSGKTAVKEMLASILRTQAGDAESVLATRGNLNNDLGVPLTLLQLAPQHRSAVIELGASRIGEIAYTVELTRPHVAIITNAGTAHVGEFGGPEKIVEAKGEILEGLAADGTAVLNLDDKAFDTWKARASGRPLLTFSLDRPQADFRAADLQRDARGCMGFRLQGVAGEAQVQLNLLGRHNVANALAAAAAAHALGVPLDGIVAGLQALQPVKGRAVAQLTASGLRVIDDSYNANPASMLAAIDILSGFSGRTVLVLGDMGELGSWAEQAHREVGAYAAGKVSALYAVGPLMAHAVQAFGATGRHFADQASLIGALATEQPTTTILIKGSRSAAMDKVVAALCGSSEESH

[2] = target: T2, UDP-N-acetylmuramoyl-tripeptide--D-alanyl-D-alanine ligase (Pseudomonas aeruginosa, UniProt Q9EY48); assay: Inhibition of Pseudomonas aeruginosa MurF ATPase activity by spectrophotometric assay
T2 sequence (Q9EY48 whole entry): T1 sequence (whole entry)
Summary of the method: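 Purified recombinant P. aeruginosa MurF was used at a high enzyme concentration. It was pre-incubated with a range of compound concentrations in pH 8.6 buffer (40 mM KCl, 500 mM NaCl, 1 mg/ml BSA, 10 mM MgCl2) before UDP-MurNAc-Ala-Glu-meso-A2pm and the other substrates were added. IC50 was derived from percent residual ATPase activity versus compound-free enzyme.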

[3] = target: T3, UDP-N-acetylmuramoylalanine-D-glutamyl-lysine-D-alanyl-D-alanine ligase (Streptococcus pneumoniae R6, UniProt Q8DNV6); assay: Inhibition of Streptococcus pneumoniae MurF
T3 sequence (Q8DNV6 whole entry): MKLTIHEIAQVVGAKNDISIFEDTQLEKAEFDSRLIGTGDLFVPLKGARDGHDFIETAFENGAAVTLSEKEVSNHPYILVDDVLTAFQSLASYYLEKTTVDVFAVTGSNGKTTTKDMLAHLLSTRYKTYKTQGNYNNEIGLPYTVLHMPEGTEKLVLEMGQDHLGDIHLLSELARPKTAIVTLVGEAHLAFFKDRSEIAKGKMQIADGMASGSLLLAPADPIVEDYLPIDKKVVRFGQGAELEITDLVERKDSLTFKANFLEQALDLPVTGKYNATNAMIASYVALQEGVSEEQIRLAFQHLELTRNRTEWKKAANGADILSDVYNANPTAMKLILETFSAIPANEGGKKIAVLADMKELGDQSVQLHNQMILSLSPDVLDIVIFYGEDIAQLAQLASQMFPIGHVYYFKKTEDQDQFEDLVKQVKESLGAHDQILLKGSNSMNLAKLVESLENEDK

[4] = test system: MurF (Streptococcus pneumoniae); assay: Inhibition of Streptococcus pneumoniae MurF
Staphylococcus aureus = assay: Antibacterial activity against Staphylococcus aureus; type: functional, organism-based
Pseudomonas aeruginosa = assay: Antibacterial activity against Pseudomonas aeruginosa; type: functional, organism-based
Escherichia coli = assay: Antibacterial activity against Escherichia coli; type: functional, organism-based

| Structure (SMILES) | Activity [1] | IC50 [2] | IC50 [3] | also measured |
| --- | --- | --- | --- | --- |
| CCOC(=O)Cn1/c(=N/N=C/c2ccc([N+](=O)[O-])o2)sc2cc(OC)ccc21 | 51% | > 5100 µM | – | – |
| CCN(CC)S(=O)(=O)c1ccc(Cl)c(C(=O)Nc2sc3c(c2C#N)CC(c2ccc(O)cc2)CC3)c1 (stereo not given) | – | – | 0.054 µM | – |
| C[C@@H]1O[C@@H]1P(=O)(O)O [FOSFOMYCIN] | – | – | – | IC50 [4]: 15 µM |
| N#Cc1c(NC(=O)c2cc(S(=O)(=O)N3CCOCC3)c(Cl)cc2Cl)sc2c1CC(c1ccc(O)cc1)CC2 (stereo not given) | – | – | 0.022 µM | – |
| CSc1ncnc2c1ncn2CC(=O)[C@@]1(O)CC[C@H]2[C@@H]3CCC4=CC(=O)CC[C@]4(C)[C@H]3[C@@H](O)C[C@@]21C | 48% | 4800 µM | – | – |
| O=S(=O)(O)c1ccc(/N=N/c2ccc(O)c(/N=N/c3ccc(S(=O)(=O)O)c4ccccc34)c2O)c2ccccc12 | 100% | > 5000 µM | – | – |
| CCN(CC)S(=O)(=O)c1cc(C(=O)Nc2sc3c(c2C#N)CC(c2ccc(O)cc2)CC3)c(Cl)cc1Cl (stereo not given) | – | – | 0.067 µM | – |
| C[C@]12CCC(=O)C=C1CC[C@@H]1[C@@H]2[C@@H](O)C[C@@]2(C)[C@H]1CC[C@]2(O)C(=O)COC(=O)CCC1CCCC1 [HYDROCORTISONE CYPIONATE] | 86% | > 5000 µM | – | – |
| Cn1nnnc1SCC1=C(C(=O)O)N2C(=O)[C@@H](NC(=O)[C@H](OC=O)c3ccccc3)[C@H]2SC1 [CEFAMANDOLE NAFATE] | 84% | > 5000 µM | – | – |
| COc1ccc(CCN2C(=O)c3cccc4c(Sc5ccccc5[N+](=O)[O-])ccc(c34)C2=O)cc1OC | 0% | 325 µM | – | Activity (Staphylococcus aureus): inactive; Activity (Pseudomonas aeruginosa): inactive; Activity (Escherichia coli): inactive |
| O=C1C=CC(=O)C(SCCCSC2=CC(=O)C(SCCCSC3=CC(=O)C=CC3=O)=CC2=O)=C1 | 0% | 300 µM | – | Activity (Staphylococcus aureus): inactive; Activity (Pseudomonas aeruginosa): inactive; Activity (Escherichia coli): inactive |
| C[C@]12CCC(=O)C=C1CC[C@@H]1[C@@H]2[C@@H](O)C[C@@]2(C)[C@H]1CC[C@]2(O)C(=O)COC(=O)C1C2C=CC(C2)C1C(=O)O (stereo not given in full) | 42% | 4300 µM | – | – |
| N#Cc1c(NC(=O)c2cc(S(=O)(=O)N3CCOCC3)c(F)cc2Cl)sc2c1CCC2 | – | – | > 6.4 µM | – |
| COc1ccc(NC(=O)C(=O)Cc2nc3ccc([N+](=O)[O-])cc3nc2O)c(OC)c1 | 0% | 125 µM | – | Activity (Staphylococcus aureus): inactive; Activity (Pseudomonas aeruginosa): inactive; Activity (Escherichia coli): inactive |
| N#Cc1cc(CCc2ccncc2)sc1NC(=O)c1cc(S(=O)(=O)N2CCOCC2)ccc1Cl | – | – | 6 µM | – |
| O=S(=O)(SC(=S)NCCNC(=S)SS(=O)(=O)c1ccc(Cl)cc1)c1ccc(Cl)cc1 | 71% | > 5000 µM | – | – |
| N#Cc1c(NC(=O)c2cc(S(=O)(=O)N3CCOCC3)c(Cl)cc2Cl)sc2c1CC(c1ccccc1)CC2 (stereo not given) | – | – | 0.07 µM | – |
| N#Cc1c(NC(=O)c2cc(S(=O)(=O)N3CCCCC3)ccc2Cl)sc2c1CCC2 | – | – | 2.5 µM | – |
| CCOC(=O)C1CCc2sc(NC(=O)c3cc(S(=O)(=O)N(CC)CC)ccc3Cl)c(C#N)c2C1 (stereo not given) | – | – | 6 µM | – |
| C[C@]12CCC(=O)C=C1CC[C@@H]1[C@@H]2[C@@H](O)C[C@@]2(C)[C@H]1CC[C@]2(O)C(=O)COC(=O)c1cc([N+](=O)[O-])ccc1Cl | 67% | > 5000 µM | – | – |
